According to ChEMBL document CHEMBL1125107, “Cephalosporin 3'-quinolone esters with a dual mode of action” (J Med Chem, 1990):
Values after ≈ are worked out from the molar mass of the structure shown.

Key:
[1] = system: Pseudomonas aeruginosa; assay: Minimum inhibitory concentration against Pseudomonas aeruginosa ATCC 27853; assay type: functional
In short: (§1)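 Broth MIC determination: serial 2-fold dilutions in Mueller-Hinton broth by standard methodology; the lowest concentration inhibiting growth is reported as the MIC, in nmol/mL.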

[2] = system: Proteus vulgaris; assay: Minimum inhibitory concentration against Proteus vulgaris 1028 BC (Class Ic beta-lactamase overproducer); assay type: functional; in short: as §1
[3] = system: Pseudomonas aeruginosa; assay: Evaluated for the minimum inhibitory concentration against Pseudomonas aeruginosa 18S/H (Class Id beta-lactamase overproducer); assay type: functional
In short: (§2)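 MIC by serial 2-fold dilution in Mueller-Hinton broth; results given as minimum inhibitory concentrations (nmol/mL).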

[4] = system: Streptococcus pneumoniae; assay: Minimum inhibitory concentration against Streptococcus pneumoniae 6301; assay type: functional; in short: as §1
[5] = system: Staphylococcus aureus; assay: Minimum inhibitory concentration against Staphylococcus aureus 95 (Methicillin-resistant, high-level beta-lactamase producer); assay type: functional
In short: (§3)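 Serial 2-fold broth dilution in Mueller-Hinton broth, run by standard methodology; read-out is the minimum inhibitory concentration (MIC).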

[6] = system: Proteus vulgaris; assay: Evaluated for the minimum inhibitory concentration against Proteus vulgaris 1028 BC (Class Ic beta-lactamase overproducer; assay type: functional; in short: as §2
[7] = system: Streptococcus pyogenes; assay: Minimum inhibitory concentration against Streptococcus pyogenes 4; assay type: functional; in short: as §1
[8] = Evaluated for its stability in Mueller-Hinton broth at 37 degrees Celsius as determined by HPLC analysis; assay type: physicochemical
In short: (§4)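 Compound solutions incubated at 37 °C, sampled at intervals; remaining starting material quantified by HPLC on PRP-1 column, UV 286 nm, mobile phase 0.01 M tetradecyltrimethylammonium bromide in 60% 0.067 M pH 7.4 phosphate buffer/40% acetonitrile; half-life reported.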

[9] = Evaluated for its stability in dog blood at 37 degrees Celsius as determined by HPLC analysis; assay type: ADME, organism-based, Canis lupus familiaris; in short: as §4
[10] = Evaluated for its stability in dog serum at 37 degrees Celsius as determined by HPLC analysis; assay type: ADME, organism-based, Canis lupus familiaris; in short: as §4
[11] = Evaluated for its stability in human serum at 37 degrees Celsius as determined by HPLC analysis; assay type: ADME, organism-based; in short: as §4
[12] = Evaluated for its stability in monkey serum at 37 degrees Celsius as determined by HPLC analysis; assay type: ADME, cell-free; settings: simiiformes; in short: as §4
[13] = Evaluated for its stability in phosphate buffer, pH 6.5 at 37 degrees Celsius as determined by HPLC analysis; assay type: physicochemical; in short: as §4
[14] = Evaluated for its stability in phosphate buffer, pH 7.4 at 37 degrees Celsius as determined by HPLC analysis; assay type: physicochemical; in short: as §4
[15] = Evaluated for its stability in rat blood at 37 degrees Celsius as determined by HPLC analysis; assay type: ADME, organism-based; in short: as §4
[16] = Evaluated for its stability in rat serum at 37 degrees Celsius as determined by HPLC analysis; assay type: ADME, organism-based; in short: as §4
[17] = system: Escherichia coli; assay: Evaluated for the minimum inhibitory concentration against Escherichia coli UB 1005; assay type: functional; in short: as §2
[18] = system: Escherichia coli; assay: Evaluated for the in vivo activity in mice against Escherichia coli 257; assay type: functional
[19] = system: Escherichia coli; assay: Evaluated for in Vitro activity against Escherichia coli DC-O; assay type: functional; settings: read-out: MIC; in short: as §2
[20] = system: Micrococcus luteus; assay: Evaluated for in Vitro activity against Micrococcus luteus PCI; assay type: functional; settings: read-out: MIC; in short: as §2
[21] = system: Pseudomonas aeruginosa; assay: Evaluated for the minimum inhibitory concentration against Pseudomonas aeruginosa 18S/H ( Class Id beta-lactamase overproducer); assay type: functional; in short: as §2
[22] = system: Streptococcus pneumoniae; assay: Evaluated for in Vitro activity against Streptococcus pneumoniae 6301; assay type: functional; settings: read-out: MIC; in short: as §2
[23] = system: Streptococcus pyogenes; assay: Evaluated for the in vivo activity in mice against streptococcus pyogenes 4; assay type: functional
[24] = system: Citrobacter freundii; assay: In vitro antibacterial activity was determined against Citrobacter freundii BS-16; assay type: functional; in short: as §2
[25] = system: Escherichia coli; assay: In vitro antibacterial activity was determined against Escherichia coli UB 1005; assay type: functional; in short: as §2
[26] = system: Enterobacter cloacae; assay: In vitro antibacterial activity was determined against Enterobacter cloacae P99; assay type: functional; in short: as §2
[27] = system: Escherichia coli; assay: In vitro antibacterial activity was determined against Escherichia coli TEM-1 (TEM-1 (class IIIa) beta-lactamase producer); assay type: functional; in short: as §2
[28] = system: Proteus mirabilis; assay: In vitro antibacterial activity was determined against Proteus mirabilis 90; assay type: functional; in short: as §2
[29] = system: Proteus vulgaris; assay: In vitro antibacterial activity was determined against Proteus vulgaris 1028 BC ( Class Ic beta-lactamase overproducer; assay type: functional; in short: as §2
[30] = system: Serratia marcescens; assay: In vitro antibacterial activity was determined against Serratia marcescens 1071; assay type: functional; in short: as §1
[31] = system: Staphylococcus aureus; assay: In vitro antibacterial activity was determined against Staphylococcus aureus 1059B ( inducible, high level beta-lactamase producer); assay type: functional; in short: as §1
[32] = system: Staphylococcus aureus; assay: In vitro antibacterial activity was determined against Staphylococcus aureus ATCC 29213 ( inducible, low level beta-lactamase producer); assay type: functional; in short: as §1
[33] = system: Streptococcus pneumoniae; assay: In vitro antibacterial activity was determined against Streptococcus pneumoniae 6301; assay type: functional; in short: as §1
[34] = system: Streptococcus pyogenes; assay: In vitro antibacterial activity was determined against Streptococcus pyogenes 4; assay type: functional; in short: as §1
[35] = system: Pseudomonas aeruginosa; assay: In vitro antibacterial activity was determined against Pseudomonas aeruginosa ATCC 27853; assay type: functional; in short: as §1
[36] = system: Enterococcus faecalis; assay: In vitro antibacterial activity was determined against Enterococcus faecalis ATCC 29212; assay type: functional; in short: as §2
[37] = system: Pseudomonas aeruginosa; assay: In vitro antibacterial activity was determined against Pseudomonas aeruginosa 18S/H ( Class Id beta-lactamase overproducer); assay type: functional; in short: as §1
[38] = system: Staphylococcus aureus; assay: In vitro antibacterial activity was determined against Staphylococcus aureus 95 (Methicillin-resistant, high-level beta-lactamase producer); assay type: functional; in short: as §3
[39] = system: Proteus vulgaris; assay: Evaluated for the minimum inhibitory concentration against Proteus vulgaris 1028 BC; assay type: functional; in short: as §3
[40] = system: Enterobacter cloacae; assay: Evaluated for the minimum inhibitory concentration against Enterobacter cloacae P99 ( Class Ia beta-lactamase overproducer); assay type: functional; in short: as §2

Structure (SMILES)	MIC [1]	MIC [2]	MIC [3]	MIC [4]	MIC [5]	MIC [6]	MIC [7]	MIC [21]	also measured
CCn1cc(C(=O)OCC2=C(C(=O)O)N3C(=O)[C@@H](NC(=O)Cc4cccs4)C3SC2)c(=O)c2cc(F)c(N3CCN(C=O)CC3)cc21 (some centres undefined)	> 128 µg/mL	4 µg/mL (≈ 5.85 µM)	16 µg/mL (≈ 23.4 µM)	0.063 µg/mL (≈ 0.0921 µM)	4 µg/mL (≈ 5.85 µM)	–	–	–	–
O=C(O)c1cn(-c2ccc(F)cc2)c2cc3c(cc2c1=O)OCO3	–	–	0.5 µg/mL (≈ 1.53 µM)	64 µg/mL (≈ 196 µM)	1 µg/mL (≈ 3.06 µM)	0.5 µg/mL (≈ 1.53 µM)	> 128 µg/mL	–	–
CCn1cc(C(=O)OCC2=C(C(=O)O)N3C(=O)[C@@H](NC(=O)Cc4cccs4)C3SC2)c(=O)c2cc3c(cc21)OCO3 (some centres undefined)	> 128 µg/mL	0.25 µg/mL (≈ 0.418 µM)	8 µg/mL (≈ 13.4 µM)	–	4 µg/mL (≈ 6.69 µM)	–	–	–	–
CO/N=C(/C(=O)N[C@@H]1C(=O)N2C(C(=O)O)=C(COC(=O)c3cn(CCF)c4c(F)c(N5CCN(C)CC5)c(F)cc4c3=O)CSC12)c1csc(N)n1 (some centres undefined)	8 µg/mL (≈ 10.5 µM)	0.25 µg/mL (≈ 0.327 µM)	–	< 0.008 µg/mL	2 µg/mL (≈ 2.62 µM)	–	0.031 µg/mL (≈ 0.0405 µM)	4 µg/mL (≈ 5.23 µM)	half-life [8]: 3.4 h; half-life [9]: 3.4 h; half-life [10]: 3.9 h; half-life [11]: 6.3 h; half-life [12]: 5.7 h; half-life [13]: 6.9 h; half-life [14]: 3 h; half-life [15]: 5.8 h; half-life [16]: 4.5 h; MIC [17]: 0.12 µg/mL (≈ 0.157 µM); ED50 [18]: 1.8 mg/kg; MIC [19]: 0.299 µM (≈ 0.229 µg/mL); MIC [20]: 0.0746 µM (≈ 0.0571 µg/mL); MIC [22]: 0.0187 µM (≈ 0.0143 µg/mL); ED50 [23]: 8.8 mg/kg
CCn1cc(C(=O)OCC2=C(C(=O)O)N3C(=O)[C@@H](NC(=O)COc4ccccc4)C3SC2)c(=O)c2cc(F)c(-n3cccc3)cc21 (some centres undefined)	> 128 µg/mL	16 µg/mL (≈ 24.7 µM)	128 µg/mL (≈ 198 µM)	2 µg/mL (≈ 3.09 µM)	0.5 µg/mL (≈ 0.773 µM)	–	2 µg/mL (≈ 3.09 µM)	–	–
CCn1cc(C(=O)OCC2=C(C(=O)O)N3C(=O)[C@@H](NC(=O)COc4ccccc4)C3SC2)c(=O)c2cc(F)c(N3CCCC3)cc21 (some centres undefined)	> 128 µg/mL	–	32 µg/mL (≈ 49.2 µM)	< 0.008 µg/mL	0.5 µg/mL (≈ 0.768 µM)	32 µg/mL (≈ 49.2 µM)	–	–	–
CCn1cc(C(=O)OCC2=C(C(=O)O)N3C(=O)[C@@H](NC(=O)/C(=N/OC)c4csc(N)n4)C3SC2)c(=O)c2cc(F)c(N3CCN(C=O)CC3)cc21 (some centres undefined)	> 128 µg/mL	8 µg/mL (≈ 10.8 µM)	32 µg/mL (≈ 43.1 µM)	–	8 µg/mL (≈ 10.8 µM)	–	–	–	–
CCn1cc(C(=O)O)c(=O)c2cc(F)c(N3CCCC3)cc21	> 128 µg/mL	–	–	> 128 µg/mL	0.063 µg/mL (≈ 0.207 µM)	1 µg/mL (≈ 3.29 µM)	–	128 µg/mL (≈ 421 µM)	–
CCn1cc(C(=O)OCC2=C(C(=O)O)N3C(=O)[C@@H](NC(=O)/C(=N/OC)c4csc(N)n4)C3SC2)c(=O)c2cc(F)c(N3CCSCC3)cc21 (some centres undefined)	128 µg/mL (≈ 175 µM)	–	8 µg/mL (≈ 10.9 µM)	0.016 µg/mL (≈ 0.0219 µM)	0.5 µg/mL (≈ 0.683 µM)	2 µg/mL (≈ 2.73 µM)	< 0.008 µg/mL	–	MIC [17]: 1 µg/mL (≈ 1.37 µM)
CC(=O)OCC1=C(C(=O)O)N2C(=O)[C@@H](NC(=O)COc3ccccc3)C2SC1 (some centres undefined)	–	–	–	–	–	–	–	–	MIC [24]: > 128 µg/mL; MIC [25]: 64 µg/mL (≈ 157 µM); MIC [26]: > 128 µg/mL; MIC [27]: > 128 µg/mL; MIC [28]: 64 µg/mL (≈ 157 µM); MIC [29]: > 128 µg/mL; MIC [30]: > 128 µg/mL; MIC [31]: 0.25 µg/mL (≈ 0.615 µM); MIC [32]: 0.5 µg/mL (≈ 1.23 µM); MIC [33]: 0.25 µg/mL (≈ 0.615 µM); MIC [34]: 0.063 µg/mL (≈ 0.155 µM); MIC [35]: > 128 µg/mL; MIC [36]: 64 µg/mL (≈ 157 µM); MIC [37]: > 128 µg/mL; MIC [38]: > 128 µg/mL
O=C(COc1ccccc1)N[C@@H]1C(=O)N2C(C(=O)O)=C(COC(=O)c3cn(-c4ccc(F)cc4)c4cc5c(cc4c3=O)OCO5)CSC12 (some centres undefined)	> 128 µg/mL	–	–	1 µg/mL (≈ 1.48 µM)	64 µg/mL (≈ 95 µM)	–	2 µg/mL (≈ 2.97 µM)	64 µg/mL (≈ 95 µM)	MIC [39]: 64 µg/mL (≈ 95 µM)
CCn1cc(C(=O)OCC2=C(C(=O)O)N3C(=O)[C@@H](NC(=O)COc4ccccc4)C3SC2)c(=O)c2cc(F)c(N3CCN(C=O)CC3)cc21 (some centres undefined)	128 µg/mL (≈ 185 µM)	4 µg/mL (≈ 5.77 µM)	–	–	2 µg/mL (≈ 2.88 µM)	–	–	8 µg/mL (≈ 11.5 µM)	MIC [17]: 128 µg/mL (≈ 185 µM); MIC [40]: 2 µg/mL (≈ 2.88 µM)
